Reference: PubChem BioAssay AID504767 (Southern Research Specialized Biocontainment Screening …, 2011)
Calls of active or inactive are those of the source.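 How the source made its calls: active means target-selective compounds that prevent over 30% of T7 phage killing of the bacteria in the dose series; inactive means the rest.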

Experiment: K1 capsule specificity via T7 phage lysis, dose response, selectivity assay for bacterial capsule biogenesis inhibitors, EV36 strain, set 4 (AID 504767)
Conditions: E. coli EV36 T7 phage lysis; series mostly up to 100 µM
Summary of the method: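 System – Escherichia coli EV36, a K1:K-12 hybrid strain · Repeats – quadruplicate · Technique – OD600 absorbance · Probe or stimulus – T7 bacteriophage · Timing – 1.5 h compound at 37 °C, read 3 h post-infection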

SMILES	outcome
O=C(Nc1nc2ccc(F)cc2s1)c1ccccn1	inactive
O=C(Nc1nc2c(F)cc(F)cc2s1)c1cccnc1	inactive
O=C(Nc1nc2c(F)cc(F)cc2s1)c1ccccc1	inactive
Cc1cc(C)c2nc(NC(=O)c3ccccn3)sc2c1	inactive
O=C(Nc1nc2ccccc2s1)c1ccncc1	inactive
O=C(Nc1nc2c(F)cccc2s1)c1ccccn1	inactive
O=C(Nc1nc2c(Cl)cc(Cl)cc2s1)c1ccccn1	inactive
O=C(Nc1nc2c(F)cc(F)cc2s1)c1ccncc1	inactive
O=C(Nc1nc2ccccc2s1)c1cccnc1	inactive
